Screening results (PubChem BioAssay)
This is a sample that favours compounds with a hit; in the whole collection about 7.2% have one here.
PostGolgi ctrl – growth inhibition of yeast control strain, primary screen, counter-screen for post-Golgi transport modulator project. inhibition, % at 10 µM. efflux-deficient yeast background strain, growth absorbance A615, 16 h. AID 738, 2007. hit rate 5% among 98,000
tolC growth inh – growth inhibitors of E. coli tolC mutant, primary screen, strain BW25113 ΔtolC::kan, 384-well. OD615. growth inhibition, % at 10 µM (by protocol). hit rate 2.2% among 65,000. AID 573, 2007;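 active means growth inhibition at or above a cutoff equal to the mean over every tested compound plus 3 SD, cut at about 60% in these data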;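 further: growth measured after 20 h incubation at 37 °C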
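Test system: tolC-deleted E. coli BW25113; medium: LB with kanamycin 50 µg/mL; compound: single-point testing at 10 µM; incubation: 20 h compound exposure of bacteria at 37 °C; signal: OD at 615 nm; evaluation: growth inhibition in percent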
PLAP activator – PLAP enzyme activators, biochemical, luminescence, HTS. Alkaline phosphatase, placental type (Homo sapiens), P05187. purified PLAP enzyme, luminescent substrate read-out; stronger effect = higher value. activation fold at 20 µM. hit rate 1.2% among 96,000. AID 696, 2007; in the data active means activation fold above about 2
Target sequence (P05187 whole entry, looked up): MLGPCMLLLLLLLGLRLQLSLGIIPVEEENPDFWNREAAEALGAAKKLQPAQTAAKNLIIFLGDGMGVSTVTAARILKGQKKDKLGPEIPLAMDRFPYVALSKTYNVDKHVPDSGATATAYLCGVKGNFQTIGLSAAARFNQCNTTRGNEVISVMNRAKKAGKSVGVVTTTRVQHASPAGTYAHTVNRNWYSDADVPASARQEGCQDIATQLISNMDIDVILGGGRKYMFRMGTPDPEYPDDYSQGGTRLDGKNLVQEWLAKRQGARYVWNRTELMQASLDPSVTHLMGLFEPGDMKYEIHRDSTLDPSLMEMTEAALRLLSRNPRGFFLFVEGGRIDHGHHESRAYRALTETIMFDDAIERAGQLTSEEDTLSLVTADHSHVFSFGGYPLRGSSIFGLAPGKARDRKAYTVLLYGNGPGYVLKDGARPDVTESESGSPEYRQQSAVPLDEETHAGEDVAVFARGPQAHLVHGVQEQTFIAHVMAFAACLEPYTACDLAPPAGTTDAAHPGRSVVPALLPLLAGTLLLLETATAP
Ecoli WT expand – growth inhibitors of wild-type E. coli, primary screen, strain BW25113, expanded library, OD600 | OD600 absorbance | growth inhibition, % at 100 µM | hit rate 0.15% among 98,000 | AID 710, 2007;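 active means growth inhibition above about 50% at one test dose, limit read from the data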;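 further: growth measured after 20 h incubation at 37 °C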
PostGolgi yeast – phenotypic screen on post-Golgi transport, primary screen | inhibition, % at 10 µM | post-Golgi transport phenotypic cell assay | hit rate 0.9% among 98,000;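 further: yeast cells grown in 1536-well plates; yeast grown about 18 h at 30C before absorbance read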
* hit, by the source's call; / = no result given; ! = not confirmed by another sample. Unless noted, no stated cut-off is given here; in the data, active means inhibition above about 30%; inactive means the rest.

SMILES | PostGolgi ctrl | tolC growth inh | PLAP activator | Ecoli WT expand | PostGolgi yeast
C/C(=N\OC(=O)NC1CCCCC1)c1sc(-c2ccccc2)nc1C | 34* | / | 1 | -12 | -2
CC1CN(C(=O)c2cccs2)CCN1C(=O)c1cccs1 (stereo not drawn) | 7 | -8 | 1.2 | 3 | 0
CCc1nnc2n1N=C(c1ccc(-c3cc(Cl)ccc3Cl)o1)CS2 | 19 | 2 | 1.2 | -8 | -5
CCOc1ccc2nc(NS(=O)(=O)Cc3ccccc3)sc2c1 | 1 | / | 0.9 | -2 | 0
Cc1nccc2[nH]c(=O)c(C(=O)NC3CCN(Cc4ccccc4)CC3)cc12 | / | -11 | / | / | /
Cc1nn(Cc2ccccc2Cl)c(C)c1NC(=O)NC12CC3CC(CC(C3)C1)C2 | 35* | / | 2* | -9 | -5
CCCS(=O)(=O)c1nnnn1-c1cccc(OC)c1 | 29 | 40 | 1.3 | 15 | 55*
O=C1CC(Nc2ccc3ccccc3c2)C(=O)N1Cc1ccccc1 (stereo not drawn) | 38* | / | 0.8 | -4 | 0
Clc1ccc(C(c2nnnn2C2CCCCC2)N(Cc2cccnc2)Cc2ccco2)cc1 (stereo not drawn) | / | 69* | / | / | /
CCN1CCN(C(c2ccccn2)c2c(NC(=O)c3ccccc3)sc(C)c2C)CC1 (stereo not drawn) | 12 | / | 1.5 | -14 | 5
COc1ccccc1C(=O)NCCC(=O)N1CC(=O)Nc2ccccc21 | -6 | -19 | 1 | 2 | 0
CC(=O)N(Cc1cc2cc(C)c(C)cc2n2nnnc12)CC1COCCO1 (stereo not drawn) | 1 | -1 | 1.1 | 4 | 3
Cc1ccc(OCC(=O)NNC(=O)C2CCN(c3nc(C)cc(C)n3)CC2)cc1 | 3 | / | 1.3 | -9 | 5
O=C(c1noc2c1CCCC2)N1CCN(c2ccc(F)cc2)CC1 | 34* | -1 | 0.9 | 0 | 4
CC(c1ccccc1)N1CCn2c(nc3cc(NC(=O)c4cccs4)ccc32)C1 (stereo not drawn) | -1 | / | 1.9 | -4 | 0
N#Cc1nc(-c2cccc3ccccc23)oc1N1CCCCC1 | 2 | -7 | 0.9 | -13 | 8
CCOC(=O)c1c(C)nc2c(c1-c1cc(OC)ccc1OC)C(=O)c1ccccc1-2 | 4 | / | 1.1 | -8 | -11
CCc1nc(N)c(C#N)c(-c2ccccc2OC)c1C | 4 | 12 | 1 | -8 | 31*
CC1CCCN(C(=O)COC(=O)c2ccc[nH]c2=O)C1 (stereo not drawn) | -7 | / | 0.8 | 1 | 5
CON(C)c1nc(OCCNC(=O)OCc2ccc(Cl)cc2Cl)nc(N(C)C)n1 | 10 | 20 | 1.2 | -1 | 10
CCCCN(CCCNC(=O)c1c(C)cc(=O)oc1C)c1ccccc1 | 32* | 33 | 1.3 | -19 | -7
Cc1nc2sc3c(c2c(=O)[nH]1)CCC3 | -9 | -8 | 1.4 | -5 | -1
COc1ccc(-c2cc(C(=O)N3CC4(C)CC3CC(C)(C)C4)no2)cc1 (stereo not drawn) | 34* | 65* | 1.5 | -4 | -11
COc1ccc(CNC(=O)CN(Cc2ccc(Cl)cc2)S(=O)(=O)c2ccccc2)cc1 | 39* | / | 0.6 | -11 | -7
CC(=O)Nc1sc2c(c1C(c1ccc(F)cc1)N1CCOCC1)CCCC2 (stereo not drawn) | 19 | / | 1.9 | 5 | -3
SMILES | PostGolgi ctrl | tolC growth inh | PLAP activator | Ecoli WT expand | PostGolgi yeast
CC1=NN(c2nc(C)cc(C)n2)C(=O)C1CCC(C)C (stereo not drawn) | 3 | / | 2.3* | 2 | -4
O=C(O)C1CCCCC1C(=O)Nc1nc(-c2cccs2)cs1 (stereo not drawn) | 2 | 27 | 1 | 8 | -4
CCN(CC)CCNC(=O)C12CC3CC(C)(CC(C)(C3)C1)C2 | 10 | / | 2.1* | -6 | -3
O=C(Nc1ccccc1)C1=C(O)CC(c2ccoc2)CC1=Nc1ccccc1 (stereo not drawn) | 46* | 35 | 0.9 | -7 | 14
CCOC(=O)c1sc2nc(CC(=O)OC)nc(N3CCN(c4ccccn4)CC3)c2c1C | 30* | 66* | 1.3 | -23 | 2
CC1CCCCN1C(=O)c1cc(-c2ccc(Cl)c(Cl)c2)on1 (stereo not drawn) | 18 | 57 | 0.9 | -5 | -4
N#Cc1c(N)nc(SCC(=O)C23CC4CC(CC(C4)C2)C3)c(C#N)c1-c1ccc(Cl)cc1 | 0 | / | 0.9 | -21 | -5
NS(=O)(=O)c1ccc(CCNc2ncnc3c2c(-c2ccccc2)cn3-c2ccc(F)cc2)cc1 | 61* | / | 1.3 | -6 | 10
Cc1cc(Cl)c(OCCCNCc2ccccc2)c(Br)c1 | 8 | / | 1 | 57* | -2
Cc1ccc2nc(SCC(=O)N(CC(C)C)c3c(N)n(CC(C)C)c(=O)[nH]c3=O)[nH]c2c1 | 3 | / | 2.3* | 5 | 17
COc1ccc(C(=O)CSc2nc(N)nc(SC)c2C#N)cc1 | 33* | / | 0.9 | 0 | 0
O=S(=O)(NCC(c1cccnc1)N1CCN(c2ccccc2)CC1)c1cccs1 (stereo not drawn) | 55* | 12 | 1.6 | -7 | 88*
Oc1ccccc1-c1cc(-c2ccc3c(c2)OCCO3)n[nH]1 | 4 | 99* | 1.9 | 24 | 2
Cc1cc(C)c(NC(=O)c2ccc(CN3CCc4ccccc4C3)cc2)c(C)c1 | 13 | / | 2.3* | -6 | 1
CC(C)[C@@H]1CC[C@@H](C)c2c(-c3ccccc3)n[nH]c21 | 41* | / | 0.8 | 1 | 5
COc1ccccc1OCCn1c(C(C)O)nc2ccccc21 (stereo not drawn) | 2 | -12 | 1 | 4 | 19
O=C(OCCN1C(=O)c2ccccc2C1=O)c1cccc(OC(F)F)c1 | 36* | 12 | 1 | -10 | 2
O=C(NCc1ccc2c(c1)OCO2)c1ccc(-c2ccc(Cl)cc2)o1 | 70* | 79* | 0.9 | -21 | 16
Cc1ccc(-n2c(O)c(/C=N/n3cnnc3)c3ccccc3c2=O)cc1 | 34*! | 6 | 1.1 | 2 | 3
CCOC(=O)c1c(NC(=O)CSc2nnc(-c3cccnc3)n2Cc2ccco2)sc(C)c1C | 16 | 26 | 1.7 | -12 | 6
COc1ccc(CCCc2nnc(SCC(=O)Nc3nccs3)n2C)cc1C | 45* | 3 | 1.2 | 1 | -9
Cc1ccc(CN(Cc2cc3cc4c(cc3[nH]c2=O)OCCO4)Cc2nnnn2Cc2ccco2)cc1 | -1 | / | 1.6 | -19 | 12
COc1ccccc1NC(=O)c1ccc(Br)o1 | -2 | 14 | 1.1 | 8 | -3
Cc1ccc(Cl)cc1Nc1nc(-c2sc(NC(=O)c3ccco3)nc2C)cs1 | 25 | / | 1 | -8 | -3
COc1ccc(-c2cc(-c3ccccc3O)[nH]n2)cc1OC | 11 | 46 | 2.8* | -5 | 2
O=C(/C(=C/c1ccc(Cl)cc1)c1nc2ccccc2[nH]1)c1cccs1 | 101* | / | 1.3 | -15 | 104*
Cc1ccc(N=Cc2c(O)n(-c3cc(Cl)ccc3N3CCOCC3)c(=O)c3ccccc23)cc1C | 4 | / | 1.5 | -7 | 8
